Experimental data pooled from the literature.
Lines come from different studies, so protocols differ.
RPS6KA3: Ribosomal protein S6 kinase alpha-3 (RPS6KA3, Homo sapiens, UniProt P51812)
NTRK2: BDNF/NT-3 growth factors receptor (NTRK2, Homo sapiens, UniProt Q16620)
BCHE: Cholinesterase (BCHE, Equus caballus, UniProt P81908)
SIRT3: NAD-dependent protein deacetylase sirtuin-3, mitochondrial (SIRT3, Homo sapiens, UniProt Q9NTG7)
PTPN11: Tyrosine-protein phosphatase non-receptor type 11 (PTPN11, Homo sapiens, UniProt Q06124)
PTGS1: Prostaglandin G/H synthase 1 (PTGS1, Ovis aries, UniProt P05979)
DRD1: D(1A) dopamine receptor (DRD1, Homo sapiens, UniProt P21728)

Structure (SMILES)	target	assay	setting	IC50 [µM]
CN1CCN(c2ccc(Nc3ncc4cc(C#N)c(=O)n(C5CCCC5)c4n3)cc2)CC1	RPS6KA3	enzyme activity, inhibitor		0.38
Cc1cnc(-c2ccc(-c3ccc(NC(=O)Nc4c(F)cc(F)cc4F)cc3F)c3c2C(=O)NC3)[nH]1	NTRK2	enzyme activity, inhibitor		0.0065
O=C1Nc2ccc(I)cc2/C1=C/c1cc(Br)c(O)c(Br)c1	Ribosomal protein S6 kinase alpha-3, N-terminal kinase domain (RPS6KA3, Homo sapiens, UniProt P51812)	enzyme activity, inhibitor, FP		1
Cc1c(Br)cc(NC(=O)NS(=O)(=O)O)cc1Br	Tyrosine-protein phosphatase non-receptor type 9 (PTPN9, Homo sapiens, UniProt P43378)	enzyme activity, inhibitor, absorbance		> 10
COC(=O)[C@H](Cc1ccc(OP(=O)(O)O)c(OP(=O)(O)O)c1)NC(=O)OCC1c2ccccc2-c2ccccc21	Signal transducer and activator of transcription 5A, SH2 (Homo sapiens, UniProt P42229)	ligand displacement, FP		15.8
O=S1(=O)CCN(c2nccc(NCc3ccccc3)n2)CC1	BCHE	enzyme activity, inhibitor		> 100
O=C(NO)c1ccc(CN(c2cnccn2)c2cnccn2)cc1	SIRT3	enzyme activity, inhibitor, fluorescence		> 10
CC1=C[C@@]2(C[C@H](C)[C@H]3CC=C(C)C(=O)[C@@H]3O2)OC1=O	PTPN11	enzyme activity, inhibitor		> 500
N#CC1(c2ccc(NC(=O)c3cccnc3NCc3ccncc3)cc2)CCCC1	Mitogen-activated protein kinase kinase kinase 20 (MAP3K20, Homo sapiens, UniProt Q9NYL2)	enzyme activity, inhibitor, mass spectrometry		0.21
CC(=O)NO	Urease (Canavalia ensiformis, UniProt P07374)	enzyme activity, inhibitor		20.4
OCCN1CCN(c2nccc(NCc3ccccc3)n2)CC1	BCHE	enzyme activity, inhibitor		> 100
CC(NC(=O)c1ccccc1/N=C/c1c(O)ccc2ccccc12)c1ccccc1 (centres unmarked)	SIRT3	enzyme activity, inhibitor, HPLC		150
CC(=O)N1C[C@@H](CCN2CCC(c3c[nH]c4ccccc34)CC2)c2ccccc21	Sodium-dependent serotonin transporter (SLC6A4, Homo sapiens, UniProt P31645)	ligand displacement, radioligand	cell membranes	0.182
CCCCCCCCCCCCNC(=S)NCCCC[C@H](NS(C)(=O)=O)C(=O)N[C@H](C)C(=O)N[C@@H](CCCNC(=N)N)C(=O)N1CCOCC1	SIRT3	enzyme activity, inhibitor		55
CSc1ccc(/C=C2/C(C)=C(CC(=O)O)c3cc(F)ccc32)cc1	cGMP-inhibited 3',5'-cyclic phosphodiesterase 3B (PDE3B, Homo sapiens, UniProt Q13370)	enzyme activity, inhibitor		> 100
CN(C)CC#Cc1ccc2[nH]c3c(c2c1)-c1nc(N)ncc1CCC3	Dual specificity mitogen-activated protein kinase kinase 2 (MAP2K2, Homo sapiens, UniProt P36507)	enzyme activity, inhibitor, radiometric		> 10
CS(=O)(=O)c1ccc(-c2nc3ccccn3c2Nc2ccccc2)cc1	PTGS1	enzyme activity, inhibitor, fluorescence		18.1
CN(CCCCNC(=O)c1cc2ccccc2[nH]1)[C@@H]1Cc2cccc3[nH]c(=O)n(c23)C1	DRD1	ligand displacement, radioligand		> 9.2

Structure (SMILES)	target	assay	setting	IC50 [µM]
Cc1cc(Nc2cc(CN3CCOCC3)c3nc(C)c(Cc4ccc(Cl)cc4F)n3n2)n[nH]1	Mitogen-activated protein kinase kinase kinase 9 (MAP3K9, Homo sapiens, UniProt P80192)	enzyme activity, inhibitor, TR-FRET		0.299
N[C@@H](Cc1ccccc1)C(=O)N[C@@H](CC(=O)O)C(=O)N[C@@H](Cc1ccccc1)C(=O)O	PTPN11	enzyme activity, inhibitor, absorbance	pH 7.4	97.9
Cc1cc(-c2ccc(NC(=O)[C@H](CCCCNC(=O)CCN3C(=O)CC(SCC(=O)N[C@H](Cc4ccccc4)C(=O)N[C@H]4CSSC[C@@H](C(=O)N[C@H](C(=O)O)[C@@H](C)O)NC(=O)[C@H]([C@@H](C)O)NC(=O)[C@H](CCCCN)NC(=O)[C@@H](Cc5c[nH]c6ccccc56)NC(=O)[C@H](Cc5ccc(O)cc5)NC4=O)C3=O)NC(=O)CN3CCN(CC(=O)O)CCN(CC(=O)O)CCN(CC(=O)O)CC3)c(C)c2)ccc1N=Nc1ccc2c(S(=O)(=O)O)cc(S(=O)(=O)O)c(N)c2c1O (some centres unmarked)	Somatostatin receptor type 2 (Rattus norvegicus, UniProt P30680)	ligand displacement		0.00916
COc1ccc(Nc2c(-c3ccc(S(C)(=O)=O)cc3)nc3cccc(C)n23)cc1	PTGS1	enzyme activity, inhibitor, fluorescence		21.1
C=C(NC(=O)[C@H](CCCCNC(=S)NCCCCCCCCCCCC)NS(C)(=O)=O)C(=O)N[C@@H](CCCNC(=N)N)C(N)=O	SIRT3	enzyme activity, inhibitor		2.9
FC(F)(F)c1ccc(CN2CCN(c3nccc(NCc4ccccc4)n3)CC2)cc1	BCHE	enzyme activity, inhibitor		> 100
O=Cc1ccc2[nH]ncc2c1	RPS6KA3	enzyme activity, inhibitor		~350
Cc1ccc(NC(=O)c2ccc(C)c(C(F)(F)F)c2)cc1C#Cc1nn(C2CCC(O)CC2)c2ncnc(N)c12 (centres unmarked)	NTRK2	enzyme activity, inhibitor, radiometric		0.899
N[C@@H](CC(=O)O)C(=O)N[C@@H](Cc1ccccc1)C(=O)O	PTPN11	enzyme activity, inhibitor, absorbance	pH 7.4	109
CC(=O)N1CCN(c2nccc(NCc3ccccc3)n2)CC1	BCHE	enzyme activity, inhibitor		> 100
Oc1cc2c(cc1OCC(F)F)CCN1Cc3c(c(Br)cc(O)c3OCC(F)F)C[C@@H]21	DRD1	cAMP, antagonist, TR-FRET		0.23
CC1Cc2ccccc2N1C(=O)NCCCCN(C)[C@@H]1Cc2cccc3[nH]c(=O)n(c23)C1 (mixture of isomers)	DRD1	ligand displacement, radioligand		> 10
CCN(CC)CCCC[C@H](NC(=O)[C@H](CC(C)C)NC(=O)[C@H](C)NC(=O)[C@H](Cc1ccccc1)NC(=O)c1ccc(C(C)(C)C)cc1)C(=O)N[C@@H](CO)C(=O)OC	Chromobox protein homolog 8 (Homo sapiens, UniProt Q9HC52)	ligand displacement, TR-FRET		0.56
CCOC(F)(F)c1nnc2cnc(-c3cnc(OCC(F)(F)F)c(F)c3)cn12	Sodium channel protein type 8 subunit alpha (Scn8a, Mus musculus, UniProt Q9WTU3)	ion current, inhibitor, patch clamp		0.145
CC[C@@H](C(=O)Nc1ccc(C(N)=O)c(F)c1)n1cc(OC)c(-c2cc(Cl)ccc2-n2cc(C(F)(F)F)nn2)cc1=O	Coagulation factor VII (F7, Homo sapiens, UniProt P08709)	enzyme activity, inhibitor		1.9
COc1ccc(COc2c(OC)ccc3c2C[C@@H](C(=O)O)N(c2nc4ccc(C#N)cc4o2)C3)cn1	Type-2 angiotensin II receptor (AGTR2, Homo sapiens, UniProt P50052)	cell-free assay, TR-FRET		0.046
CC(C)(C)n1nc(-c2ccc3nc(OC4CC4)ccc3c2)c(C(N)=O)c1N	Calcium/calmodulin-dependent protein kinase type 1D (CAMK1D, Homo sapiens, UniProt Q8IU85)	cell-free assay		> 10
